# From BindingDB's records for doi:10.1021/jm00108a037 (Katholieke Universiteit Leuven, 1991)
# Tests used:
# [1] = target: T1, Acyl-protein thioesterase 1 (Rattus norvegicus, UniProt P70470); assay: ChEBML_100186
# From the text: in vitro inhibitory activity against Lysosomal phospholipase A1 consisting of negatively charged liposomes and lysosomal extracts. p<0.05
# [2] = target: T1, Acyl-protein thioesterase 1; assay: in vitro inhibitory activity against Lysosomal phospholipase A1 consisting of negatively charged liposomes and lysosomal extracts.
# How it was run: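 Lysosomal phospholipase activity measured on labeled phosphatidylcholine incorporated into negatively charged liposomes, read as release of labeled lysophosphatidylcholine.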
# T1 sequence (P70470 whole entry): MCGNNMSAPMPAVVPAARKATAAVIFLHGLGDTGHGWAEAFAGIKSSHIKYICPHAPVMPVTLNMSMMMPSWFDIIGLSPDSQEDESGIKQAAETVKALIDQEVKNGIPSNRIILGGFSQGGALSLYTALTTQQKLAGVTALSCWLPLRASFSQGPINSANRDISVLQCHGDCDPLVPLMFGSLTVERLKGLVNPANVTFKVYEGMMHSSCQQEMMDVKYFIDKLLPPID
SMILES,IC50 [1] [µM],IC50 [2] [µM]
NCC1OC(OC2C(N)CC(N)(CO)C(OC3OC(CO)C(O)C(N)C3O)C2O)C(N)C(O)C1O (centres undefined),79,–
NCC1OC(OC2C(N)CC(N)(CO)C(OC3OC(CCl)C(O)C(N)C3O)C2O)C(N)C(O)C1O (centres undefined),–,105
CC(=O)NCC1OC(OC2C(O)C(OC3OC(CN)C(O)C(O)C3N)C(N)CC2(N)CO)C(O)C(N)C1O (centres undefined),–,119
[N-]=[N+]=NCC1OC(OC2C(O)C(OC3OC(CN)C(O)C(O)C3N)C(N)CC2(N)CO)C(O)C(N)C1O (centres undefined),95,–
